Assay results taken from ChEMBL document CHEMBL2390927, “Design, synthesis and antimicrobial evaluation of novel benzimidazole type of Fluconazole analogues and their synergistic effects with Chloromycin, Norfloxacin and Fluconazole” (2013).
In brackets after ≈: the same amount, converted by molar mass.

How the values were obtained:
Escherichia coli [1] = experiment: Antibacterial activity against Escherichia coli JM109 after 24 hrs by two-fold serial dilution method; format: functional; settings: JM109, 24 h
Bacillus subtilis [2] = experiment: Antibacterial activity against Bacillus subtilis ATCC 21216 after 24 hrs by two-fold serial dilution method; format: functional; settings: ATCC 21216, 24 h
In short: (§1)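 MIC taken as the lowest concentration giving complete growth inhibition, by standard two-fold serial dilution in 96-well plates following NCCLS. Stocks in DMSO, diluted in Mueller–Hinton broth. Inoculum adjusted with sterile saline to 1 × 10⁵ CFU. DMSO with inoculum and no drug served as solvent control. Growth read visually and spectrophotometrically, in triplicate.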

Micrococcus luteus [3] = experiment: Antibacterial activity against Micrococcus luteus ATCC 4698 after 24 hrs by two-fold serial dilution method; format: functional; settings: ATCC 4698, 24 h; in short: as §1
Cyberlindnera jadinii [4] = experiment: Antifungal activity against Candida utilis after 24 hrs by two-fold serial dilution method; format: functional; settings: Williopsis jadinii
In short: (§2)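 Spore suspension in sterile distilled water from one-day-old cultures on Sabouraud agar, final 1–5 × 10³ spore mL⁻¹. Compound stocks diluted in sterile RPMI 1640 as two-fold serial dilutions in microdilution plates. MIC is the lowest concentration completely inhibiting growth. Growth monitored visually and spectrophotometrically, in triplicate.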

Staphylococcus aureus [5] = experiment: Antibacterial activity against Staphylococcus aureus ATCC 6538 after 24 hrs by two-fold serial dilution method; format: functional; settings: ATCC 6538, 24 h
Candida albicans [6] = experiment: Antifungal activity against Candida albicans ATCC 76615 after 24 hrs by two-fold serial dilution method; format: functional; settings: ATCC 76615, 24 h; in short: as §2
Salmonella typhi = experiment: Antibacterial activity against Bacillus typhi after 24 hrs by two-fold serial dilution method; format: functional, Salmonella enterica subsp. enterica serovar Typhi; settings: Salmonella enterica
In short: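 Two-fold serial dilution in 96-well plates following NCCLS; compounds dissolved in DMSO as stocks, then diluted in Mueller-Hinton broth; bacterial suspension adjusted with sterile saline to 1 × 10⁵ CFU; MIC taken as lowest concentration completely inhibiting growth, monitored visually and spectrophotometrically; DMSO-plus-inoculum well as solvent control; triplicate.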

Saccharomyces cerevisiae [7] = experiment: Antifungal activity against Saccharomyces cerevisiae after 24 hrs by two-fold serial dilution method; format: functional; in short: as §2
Aspergillus flavus [8] = experiment: Antifungal activity against Aspergillus flavus after 24 hrs by two-fold serial dilution method; format: functional; in short: as §2
Candida [9] = experiment: Antifungal activity against Candida mycoderma after 24 hrs by two-fold serial dilution method; format: functional; in short: as §2
Staphylococcus aureus [10] = experiment: Antibacterial activity against methicillin-resistant Staphylococcus aureus N315 after 24 hrs by two-fold serial dilution method; format: functional; settings: N315, 24 h
Pseudomonas aeruginosa [11] = experiment: Antibacterial activity against Pseudomonas aeruginosa ATCC 27853 after 24 hrs by two-fold serial dilution method; format: functional; settings: ATCC 27853, 24 h; in short: as §1
Bacillus [12] = experiment: Antibacterial activity against Bacillus proteus ATCC 13315 after 24 hrs by two-fold serial dilution method; format: functional; settings: ATCC 13315, 24 h; in short: as §1
Escherichia coli [13] = experiment: Ratio of chloromycin MIC to compound MIC for Escherichia coli JM109; format: functional
Staphylococcus aureus [14] = experiment: Ratio of norfloxacin MIC to compound MIC for Staphylococcus aureus ATCC 6538; format: functional
Saccharomyces cerevisiae [15] = experiment: Ratio of fluconazole MIC to compound MIC for Saccharomyces cerevisiae; format: functional
Staphylococcus aureus [16] = experiment: Ratio of chloromycin MIC to compound MIC for Staphylococcus aureus ATCC 6538; format: functional
Candida [17] = experiment: Ratio of fluconazole MIC to compound MIC for Candida mycoderma; format: functional
Pseudomonas aeruginosa [18] = experiment: Ratio of chloromycin MIC to compound MIC for Pseudomonas aeruginosa ATCC 27853; format: functional
Escherichia coli [19] = experiment: Potentiation of norfloxacin-induced antibacterial activity against Escherichia coli JM109 at 4 times MIC after 24 hrs by two-fold serial dilution method; format: functional
Saccharomyces cerevisiae [20] = experiment: Potentiation of fluconazole-induced antifungal activity against Saccharomyces cerevisiae at 2 times MIC after 24 hrs by two-fold serial dilution method; format: functional
Candida [21] = experiment: Potentiation of fluconazole-induced antifungal activity against Candida mycoderma at 2 times MIC after 24 hrs by two-fold serial dilution method; format: functional
Micrococcus luteus [22] = experiment: Potentiation of chloromycin-induced antibacterial activity against Micrococcus luteus ATCC 4698 at 2 times MIC after 24 hrs by two-fold serial dilution method; format: functional
Bacillus subtilis [23] = experiment: Potentiation of norfloxacin-induced antibacterial activity against Bacillus subtilis ATCC 21216 at MIC after 24 hrs by two-fold serial dilution method; format: functional
Micrococcus luteus [24] = experiment: Potentiation of norfloxacin-induced antibacterial activity against Micrococcus luteus ATCC 4698 at MIC after 24 hrs by two-fold serial dilution method; format: functional
Bacillus [25] = experiment: Potentiation of chloromycin-induced antibacterial activity against Bacillus proteus ATCC 13315 at 4 times MIC after 24 hrs by two-fold serial dilution method; format: functional
Cyberlindnera jadinii [26] = experiment: Potentiation of fluconazole-induced antifungal activity against Candida utilis at 4 times MIC after 24 hrs by two-fold serial dilution method; format: functional
Candida albicans [27] = experiment: Potentiation of fluconazole-induced antifungal activity against Candida albicans ATCC 76615 at MIC after 24 hrs by two-fold serial dilution method; format: functional
Escherichia coli [28] = experiment: Potentiation of chloromycin-induced antibacterial activity against Escherichia coli JM109 at 8 times MIC after 24 hrs by two-fold serial dilution method; format: functional
Pseudomonas aeruginosa [29] = experiment: Potentiation of norfloxacin-induced antibacterial activity against Pseudomonas aeruginosa ATCC 27853 at 2 times MIC after 24 hrs by two-fold serial dilution method; format: functional
Bacillus [30] = experiment: Potentiation of norfloxacin-induced antibacterial activity against Bacillus proteus ATCC 13315 at 2 times MIC after 24 hrs by two-fold serial dilution method; format: functional
Staphylococcus aureus [31] = experiment: Potentiation of norfloxacin-induced antibacterial activity against Staphylococcus aureus ATCC 6538 at MIC after 24 hrs by two-fold serial dilution method; format: functional
Pseudomonas aeruginosa [32] = experiment: Potentiation of chloromycin-induced antibacterial activity against Pseudomonas aeruginosa ATCC 27853 at 4 times MIC after 24 hrs by two-fold serial dilution method; format: functional
Bacillus subtilis [33] = experiment: Potentiation of chloromycin-induced antibacterial activity against Bacillus subtilis ATCC 21216 at 2 times MIC after 24 hrs by two-fold serial dilution method; format: functional
Aspergillus flavus [34] = experiment: Potentiation of fluconazole-induced antifungal activity against Aspergillus flavus at 2 times MIC after 24 hrs by two-fold serial dilution method; format: functional

| Structure (SMILES) | MIC (Escherichia coli [1]) [µg/mL] | MIC (Bacillus subtilis [2]) [µg/mL] | MIC (Micrococcus luteus [3]) [µg/mL] | MIC (Cyberlindnera jadinii [4]) [µg/mL] | MIC (Staphylococcus aureus [5]) [µg/mL] | MIC (Candida albicans [6]) [µg/mL] | MIC (Salmonella typhi) [µg/mL] | MIC (Saccharomyces cerevisiae [7]) [µg/mL] | MIC (Aspergillus flavus [8]) [µg/mL] | MIC (Candida [9]) [µg/mL] | MIC (Staphylococcus aureus [10]) [µg/mL] | MIC (Pseudomonas aeruginosa [11]) [µg/mL] | MIC (Bacillus [12]) [µg/mL] | other results |
| --- | --- | --- | --- | --- | --- | --- | --- | --- | --- | --- | --- | --- | --- | --- |
| FC(F)(F)c1cccc(NCc2nc3ccccc3[nH]2)c1 | 32 (≈ 110 µM) | 32 (≈ 110 µM) | 32 (≈ 110 µM) | 32 (≈ 110 µM) | 16 (≈ 54.9 µM) | 32 (≈ 110 µM) | 32 (≈ 110 µM) | 32 (≈ 110 µM) | 16 (≈ 54.9 µM) | 16 (≈ 54.9 µM) | 16 (≈ 54.9 µM) | 64 (≈ 220 µM) | 16 (≈ 54.9 µM) | – |
| Fc1ccc(NCc2nc3ccccc3[nH]2)cc1 | 64 (≈ 265 µM) | 32 (≈ 133 µM) | 64 (≈ 265 µM) | 32 (≈ 133 µM) | 32 (≈ 133 µM) | 64 (≈ 265 µM) | 128 (≈ 531 µM) | 64 (≈ 265 µM) | 32 (≈ 133 µM) | 32 (≈ 133 µM) | 64 (≈ 265 µM) | 64 (≈ 265 µM) | 32 (≈ 133 µM) | – |
| Clc1ccc(NCc2nc3ccccc3[nH]2)cc1 | 32 (≈ 124 µM) | 64 (≈ 248 µM) | 32 (≈ 124 µM) | 32 (≈ 124 µM) | 64 (≈ 248 µM) | 64 (≈ 248 µM) | 128 (≈ 497 µM) | 64 (≈ 248 µM) | 64 (≈ 248 µM) | 64 (≈ 248 µM) | 32 (≈ 124 µM) | 128 (≈ 497 µM) | 64 (≈ 248 µM) | – |
| FC(F)(F)c1cc(NCc2nc3ccccc3[nH]2)cc(C(F)(F)F)c1 | 2 (≈ 5.57 µM) | 4 (≈ 11.1 µM) | 8 (≈ 22.3 µM) | 8 (≈ 22.3 µM) | 2 (≈ 5.57 µM) | 2 (≈ 5.57 µM) | 2 (≈ 5.57 µM) | 2 (≈ 5.57 µM) | 8 (≈ 22.3 µM) | 2 (≈ 5.57 µM) | 16 (≈ 44.5 µM) | 4 (≈ 11.1 µM) | 2 (≈ 5.57 µM) | Ratio (Escherichia coli [13]): 8; Ratio (Staphylococcus aureus [14]): 4; Ratio (Saccharomyces cerevisiae [15]): 8; Ratio (Staphylococcus aureus [16]): 4; Ratio (Candida [17]): 2; Ratio (Pseudomonas aeruginosa [18]): 4 |
| Cl.Cl.Fc1ccc(CN(Cc2nc3ccccc3[nH]2)c2cc(C(F)(F)F)cc(C(F)(F)F)c2)c(F)c1 | 32 | 8 | 8 | 16 | 8 | 8 | 16 | 8 | 8 | 16 | 16 | 16 | 16 | fractional inhibitory concentration index (FICI) (Escherichia coli [19]): 0.375; fractional inhibitory concentration index (FICI) (Saccharomyces cerevisiae [20]): 0.375; fractional inhibitory concentration index (FICI) (Candida [21]): 0.25; fractional inhibitory concentration index (FICI) (Micrococcus luteus [22]): 0.375; fractional inhibitory concentration index (FICI) (Bacillus subtilis [23]): 0.25; fractional inhibitory concentration index (FICI) (Micrococcus luteus [24]): 0.25; fractional inhibitory concentration index (FICI) (Bacillus [25]): 0.375; fractional inhibitory concentration index (FICI) (Cyberlindnera jadinii [26]): 0.375; fractional inhibitory concentration index (FICI) (Candida albicans [27]): 0.375; fractional inhibitory concentration index (FICI) (Escherichia coli [28]): 0.375; fractional inhibitory concentration index (FICI) (Pseudomonas aeruginosa [29]): 0.25; fractional inhibitory concentration index (FICI) (Bacillus [30]): 0.25; fractional inhibitory concentration index (FICI) (Staphylococcus aureus [31]): 0.25; fractional inhibitory concentration index (FICI) (Pseudomonas aeruginosa [32]): 0.375; fractional inhibitory concentration index (FICI) (Bacillus subtilis [33]): 0.5; fractional inhibitory concentration index (FICI) (Aspergillus flavus [34]): 0.375 |
